According to ChEMBL document CHEMBL2021927, “Synthesis and evaluation of the cytotoxicities of tetraindoles: observation that the 5-hydroxy tetraindole (SK228) induces G₂ arrest and apoptosis in human breast cancer cells” (J Med Chem, 2012):

Tests used:
MDA-MB-231 [1] = test: Growth inhibition of human MDA-MB-231 cells at 20 uM after 48 hrs by MTT assay; format: functional; details: MDA-MB-231, 48 h, read-out: GI
In short: (§1)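 MTT viability assay with 48 h exposure at a single 20 μM concentration. Result given as percent inhibition of cell growth; n = 3.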

MCF7 [2] = test: Growth inhibition of human MCF7 cells at 20 uM after 48 hrs by MTT assay; format: functional; details: MCF7, 48 h, read-out: GI; in short: as §1
MDA-MB-231 [3] = test: Growth inhibition of human MDA-MB-231 cells after 48 hrs by MTT assay; format: functional, cell-based; details: MDA-MB-231, 48 h
MCF7 [4] = test: Growth inhibition of human MCF7 cells after 48 hrs by MTT assay; format: functional, cell-based; details: MCF7, 48 h

IC50 (MDA-MB-231 [3])	IC50 (MCF7 [4])	Compound	inhibition of growth at 20 µM (MDA-MB-231 [1])	inhibition of growth at 20 µM (MCF7 [2])
> 20 µM	> 20 µM	Oc1ccc2[nH]cc(C(c3ccc(C(c4c[nH]c5ccccc45)c4c[nH]c5ccccc45)cc3)c3c[nH]c4ccc(O)cc34)c2c1	36%	23%
> 20 µM	> 20 µM	Brc1ccc2[nH]cc(C(c3ccc(C(c4c[nH]c5ccccc45)c4c[nH]c5ccccc45)cc3)c3c[nH]c4ccc(Br)cc34)c2c1	8%	17%
> 20 µM	9.5 µM	N#Cc1ccc2[nH]cc(C(c3ccc(C(c4c[nH]c5ccc(C#N)cc45)c4c[nH]c5ccc(C#N)cc45)cc3)c3c[nH]c4ccc(C#N)cc34)c2c1	8%	
1 µM	1.3 µM	c1ccc2c3c([nH]c2c1)Cc1c([nH]c2ccccc12)Cc1c([nH]c2ccccc12)Cc1c([nH]c2ccccc12)C3		
10 µM	50 µM	c1ccc2c(Cc3c[nH]c4ccccc34)c[nH]c2c1 [ARUNDINE]		
24.3 µM	> 20 µM	c1cc(C(c2c[nH]c3ccccc23)c2c[nH]c3ccccc23)cc(C(c2c[nH]c3ccccc23)c2c[nH]c3ccccc23)c1		32%
> 20 µM	17.8 µM	Oc1ccc2[nH]cc(C(c3cccc(C(c4c[nH]c5ccc(O)cc45)c4c[nH]c5ccc(O)cc45)c3)c3c[nH]c4ccc(O)cc34)c2c1	0%	
> 20 µM	> 20 µM	c1ccc2c(C(c3ccc(C(c4c[nH]c5ccccc45)c4c[nH]c5ccccc45)s3)c3c[nH]c4ccccc34)c[nH]c2c1	36%	34%
> 20 µM	> 20 µM	Nc1ccc2[nH]cc(C(c3ccc(C(c4c[nH]c5ccc(N)cc45)c4c[nH]c5ccc(N)cc45)cc3)c3c[nH]c4ccc(N)cc34)c2c1	35%	25%
> 20 µM	> 20 µM	Brc1ccc2[nH]cc(C(c3ccc(C(c4c[nH]c5ccc(Br)cc45)c4c[nH]c5ccc(Br)cc45)cc3)c3c[nH]c4ccc(Br)cc34)c2c1	5%	25%
> 20 µM	> 20 µM	Oc1ccc2c(C(c3ccc(C(c4c[nH]c5cc(O)ccc45)c4c[nH]c5cc(O)ccc45)cc3)c3c[nH]c4cc(O)ccc34)c[nH]c2c1	16%	0%
9.8 µM	16.1 µM	c1ccc2c(C(c3ccc(C(c4c[nH]c5ccccc45)c4c[nH]c5ccccc45)cc3)c3c[nH]c4ccccc34)c[nH]c2c1		
20.1 µM	19.8 µM	c1ccc2c(C3CCCC(c4c[nH]c5ccccc45)(c4c[nH]c5ccccc45)C3)c[nH]c2c1 (stereo not drawn)		
13.9 µM	12.6 µM	Oc1ccc2[nH]cc(C(c3ccc(C(c4c[nH]c5ccccc45)c4c[nH]c5ccccc45)cc3)c3c[nH]c4ccccc34)c2c1 (stereo not drawn)		
> 20 µM	> 20 µM	c1ccc(C(c2c[nH]c3ccccc23)c2c[nH]c3ccccc23)c(Oc2ccccc2C(c2c[nH]c3ccccc23)c2c[nH]c3ccccc23)c1	8%	48%
> 20 µM	> 20 µM	COc1ccc2[nH]cc(C(c3ccc(C(c4c[nH]c5ccc(OC)cc45)c4c[nH]c5ccc(OC)cc45)cc3)c3c[nH]c4ccc(OC)cc34)c2c1	3%	43%
7.8 µM	6.3 µM	Oc1ccc2[nH]cc(C(c3ccc(C(c4c[nH]c5ccc(O)cc45)c4c[nH]c5ccc(O)cc45)cc3)c3c[nH]c4ccccc34)c2c1 (stereo not drawn)		
